19 compounds from ChEMBL document CHEMBL2040794, “Synthesis and structure-activity analysis of new phosphonium salts with potent activity against African trypanosomes” (J Med Chem, 2012) can be followed below.

The subject of data set [1] is Trypanosoma brucei rhodesiense. As to the kind of experiment: Antitrypanosomal activity against Trypanosoma brucei rhodesiense STIB900 infected in rat L6 cells after 72 hrs by alamar blue assay. Format: functional, organism-based. Particulars: Trypanosoma brucei, STIB900, 72 h.
The subject of data set [2] is Trypanosoma brucei brucei. As to the kind of experiment: Antitrypanosomal activity against wild type Trypanosoma brucei brucei Lister 427 after 3 days by alamar blue assay. It is filed as functional, organism-based. To be noted: Trypanosoma brucei, Lister 427, 72 h. The method, boiled down:
(§1)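 Bloodstream-form T. b. brucei (wild-type s427; TbAT1-KO, made from s427 by TbAT1 deletion; B48, selected from TbAT1-KO in vitro on pentamidine, lacking functional HAPT1). Cells were exposed to compound for 48 h, then resazurin (Alamar blue) was added for a further 24 h. A single fluorescence reading gave EC50.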
Background: Alamar Blue is a resazurin reagent that responds to reducing activity.

The test system of data set [3] is Trypanosoma brucei brucei. As to the kind of experiment: Antitrypanosomal activity against diminazene-, pentamidine-, and melaminophenyl arsenical-resistant HAPT1-deficient Trypanosoma brucei brucei B48 after 3 days by alamar blue assay. Particulars: Trypanosoma brucei, B48, 72 h. It is filed as functional, organism-based. In short, it runs like this:
as §1

Data set [4] has as its system Trypanosoma brucei brucei. As to the kind of experiment: Resistance factor, ratio of EC50 for diminazene aceturate-resistant TbAT1 gene-deficient Trypanosoma brucei brucei AT1-KO to EC50 for wild type Trypanosoma brucei brucei Lister 427. Format: functional. The method, boiled down:
(§2)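 Resistance factor is the EC50 in the resistant line (TbAT1-KO or B48) divided by the EC50 in wild-type s427. […] Resistant and wild-type EC50s were compared by Student t-test.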

Data set [5] relates to Trypanosoma brucei brucei. As to the kind of experiment: Resistance factor, ratio of EC50 for diminazene-, pentamidine-, and melaminophenyl arsenical-resistant HAPT1-deficient Trypanosoma brucei brucei B48 to EC50 for wild type Trypanosoma brucei brucei Lister 427. It is filed as functional. In short, it runs like this:
as §2

The test system of a further data set is L6. The data set can be described thus: Cytotoxicity against rat L6 cells after 72 hrs by alamar blue assay. Format: cell-based. To be noted: Rattus norvegicus, L6, 72 h.
In data set [6] the test system is Trypanosoma brucei brucei. As to the kind of experiment: Antitrypanosomal activity against diminazene aceturate-resistant TbAT1 gene-deficient Trypanosoma brucei brucei AT1-KO after 3 days by alamar blue assay. It is filed as functional, organism-based. Particulars: Trypanosoma brucei, AT1-KO, 72 h. In short, it runs like this:
as §1

Data set [7] is described as follows: Selectivity index, ratio of EC50 for human HEK cells to EC50 for wild type Trypanosoma brucei brucei Lister 427. To be noted: HEK cells, read-out: Ratio EC50. Format: toxicity, cell-based, HEK293. The method, boiled down: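 Ratio of EC₅₀ in HEK cells to EC₅₀ in wild-type T. b. brucei s427, both from resazurin assays.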
A short description of data set [8]: Cytotoxicity against human HEK cells after 3 days by alamar blue assay. Format: cell-based, HEK293. To be noted: Homo sapiens, HEK293, 72 h. The method, boiled down:
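Human embryonic kidney cells tested by resazurin (Alamar blue) assay: 48 h with compound, then 24 h more after dye addition, single reading; EC₅₀ derived.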

On to `CC(C)C[P+](Cc1ccc(S(=O)(=O)c2ccc(C[P+](CC(C)C)(CC(C)C)CC(C)C)cc2)cc1)(CC(C)C)CC(C)C.[Br-].[Br-]`, for which the half-maximal effective concentration (EC50) (usually the concentration that produces a half-maximal response) in data set [1] was 6.31 µM; in data set [2] it was 16.7 µM; in data set [3], 13.3 µM; in the data set with L6, over 111 µM; in data set [6] it was 13.6 µM. The “Ratio EC50” value in data set [4] and in [5] was 0.8 throughout.

As to `C[P+](C)(Cc1ccc(C(=O)c2ccc(C[P+](C)(C)c3ccccc3)cc2)cc1)c1ccccc1.[Br-].[Br-]`, the EC50 in data set [1] was 8.8 µM; in data set [2] it was 19.2 µM; in data set [3] it was 24.6 µM; with L6, over 139 µM; in [6] it was 28.8 µM. Also, the “Ratio EC50” value in data set [4] is reported as 1.5; in [5], 1.3.

For `FC(F)(F)c1ccc([P+](Cc2ccc(Cc3ccc(C[P+](c4ccc(C(F)(F)F)cc4)(c4ccc(C(F)(F)F)cc4)c4ccc(C(F)(F)F)cc4)cc3)cc2)(c2ccc(C(F)(F)F)cc2)c2ccc(C(F)(F)F)cc2)cc1.[Br-].[Br-]`, the half-maximal effective concentration (EC50) in data set [1] was 1.72 µM; in data set [2], 0.23 µM; in [3], 0.28 µM; in the data set on L6, 7.52 µM; in data set [6], 0.37 µM; in data set [8] it was 77.1 µM. Further, the “Ratio EC50” value came to 1.6 in data set [4] and 1.2 in data set [5]. For the same compound, in data set [7], the selectivity ratio is 338.

Regarding `CC(C)C[P+](Cc1ccc(C(=O)c2ccccc2)cc1)(CC(C)C)CC(C)C.[Br-]`, the EC50 in data set [1] is 4.48 µM; in [2] it was 5.9 µM; in [3], 6.28 µM; with L6 it was over 209 µM; in data set [6], 6.1 µM; in data set [8] it was over 300 µM. Moreover, the “Ratio EC50” value stood at 1 in data set [4] and 1.1 in data set [5]. In data set [7], the selectivity ratio was over 50.

Consider `CC[P+](CC)(CC)Cc1ccc(Oc2ccc(C[P+](CC)(CC)CC)cc2)cc1.[Br-].[Br-]`, for which the EC50 was 31.9 µM in data set [1]; 36.5 µM in data set [2]; 36.6 µM in [3]; 102 µM with L6; 34.9 µM in [6]; over 300 µM in data set [8]. The “Ratio EC50” value in data set [4] and in data set [5] was 1 in each case. Moreover, in data set [7], the selectivity ratio is over 8.

Take `CC[P+](CC)(CC)Cc1ccc(C(=O)c2ccc(C[P+](CC)(CC)CC)cc2)cc1`: the EC50 in data set [1] is 77.8 µM; in data set [2] it was over 100 µM; in [3], over 100 µM; in the data set with L6, over 149 µM; in data set [6], over 100 µM; in data set [8], over 300 µM.

In the case of `CC[P+](CC)(CC)Cc1ccc(C(=O)c2ccccc2)cc1`, the concentration for a half-maximal effect (EC50) in data set [1] is over 254 µM; in [2], over 100 µM; in data set [3] it was over 100 µM; with L6 it was over 254 µM; in data set [6], over 100 µM; in data set [8] it was over 300 µM.

On to `Fc1c(F)c(F)c([P+](Cc2ccc(Cc3ccc(C[P+](c4ccccc4)(c4ccccc4)c4c(F)c(F)c(F)c(F)c4F)cc3)cc2)(c2ccccc2)c2ccccc2)c(F)c1F.[Br-].[Br-]`, for which the EC50 in data set [1] is 16 µM; in [2], 2.68 µM; in [3], 2.74 µM; in data set [6] it was 3.79 µM; in data set [8] it was over 300 µM. In addition, the “Ratio EC50” value in data set [4] came to 1.4; in data set [5] it was 1. Also, the selectivity ratio in [7] was over 110.

Turning to `CC(C)C[P+](Cc1ccc(Oc2ccc(C[P+](CC(C)C)(CC(C)C)CC(C)C)cc2)cc1)(CC(C)C)CC(C)C.[Br-].[Br-]`, the EC50 in data set [1] is 1.62 µM; in data set [2], 0.59 µM; in data set [3] it was 1.06 µM; in the data set on L6, 51.1 µM; in [6], 0.8 µM; in data set [8], over 300 µM. The “Ratio EC50” value is on record as 1.3 in [4] and 1.8 in [5]. For the same compound, the selectivity ratio in data set [7] is over 507.

`CC(=O)N(c1ccc(C[P+](CC(C)C)(CC(C)C)CC(C)C)cc1)c1ccc(C[P+](CC(C)C)(CC(C)C)CC(C)C)cc1`: the concentration for a half-maximal effect (EC50) in data set [1] was 11.4 µM; in the data set on L6 it was over 112 µM.

With `Nc1nc(N)nc(Nc2ccc([As]3SCC(CO)S3)cc2)n1` (stereo not given) [MELARSOPROL], the 50% effective concentration (EC50) in data set [1] turned out to be 0.0075 µM.

Turning to `C[P+](C)(Cc1ccc(C(=O)c2ccccc2)cc1)c1ccccc1.[Br-]`, the EC50 in [1] is 16.9 µM; in [2], 42.7 µM; in [3], 45.8 µM; in the data set with L6, over 241 µM; in [6] it was 46.6 µM; in data set [8] it was over 300 µM. Besides, the “Ratio EC50” value in data set [4] and in data set [5] was 1.1 each time. In data set [7], the selectivity ratio is over 7.

Consider `O=S(=O)([O-])c1cccc([P+](Cc2ccc(Cc3ccc(C[P+](c4ccccc4)(c4ccccc4)c4cccc(S(=O)(=O)[O-])c4)cc3)cc2)(c2ccccc2)c2ccccc2)c1`, for which the EC50 is over 92 µM in [1]; over 100 µM in data set [2]; over 100 µM in data set [3]; over 92 µM in the data set with L6; over 100 µM in data set [6]; over 300 µM in data set [8].

Regarding `O=S(=O)([O-])c1cccc([P+](Cc2ccc(Oc3ccc(C[P+](c4ccccc4)(c4ccccc4)c4cccc(S(=O)(=O)[O-])c4)cc3)cc2)(c2ccccc2)c2ccccc2)c1`, the half-maximal effective concentration (EC50) in data set [1] was over 92 µM; in data set [2], over 100 µM; in data set [3], over 100 µM; with L6 it was 90.5 µM; in [6], over 100 µM; in data set [8], over 300 µM.

With `CC(C)[P+](Cc1ccc(C(=O)c2ccc(C[P+](C(C)C)(C(C)C)C(C)C)cc2)cc1)(C(C)C)C(C)C.[Br-].[Br-]`, the half-maximal effective concentration (EC50) is 9.6 µM in data set [1]; 20.6 µM in data set [2]; 38.8 µM in data set [3]; over 130 µM with L6; 33.4 µM in data set [6]. For the same compound, the “Ratio EC50” value in data set [4] was 1.6; in [5] it was 1.9.

In the case of `COc1cc([C@@H]2c3cc4c(cc3[C@H](O)[C@H]3COC(=O)[C@H]23)OCO4)cc(OC)c1OC` [PODOFILOX], the EC50 in the data set with L6 was 0.012 µM.

`CCC[P+](CCC)(CCC)Cc1ccc(C(=O)c2ccc(C[P+](CCC)(CCC)CCC)cc2)cc1.[Br-].[Br-]`: the EC50 in data set [1] was 8.5 µM; in data set [2], 19.7 µM; in data set [3], 31.3 µM; in the data set on L6, over 130 µM; in data set [6], 27.2 µM. The results for the “Ratio EC50” value in data set [4] and in data set [5] were 1.4 and 1.6, respectively.

In the case of `N=C(N)c1ccc(/N=N/Nc2ccc(C(=N)N)cc2)cc1` [DIMINAZENE], the EC50 in data set [2] was determined as 0.517 µM; in data set [3], 2.62 µM. For the same compound, the “Ratio EC50” value in data set [4] is listed as 4.6; in data set [5], 5.1.

Consider `O=C(c1ccc(C[P+](c2ccco2)(c2ccco2)c2ccco2)cc1)c1ccc(C[P+](c2ccco2)(c2ccco2)c2ccco2)cc1.[Br-].[Br-]`, for which the EC50 amounted to 13.8 µM in data set [1]; 36.9 µM in data set [2]; 21.7 µM in data set [3]; 86 µM in the data set with L6; 33.8 µM in data set [6]. Besides, the results for the “Ratio EC50” value in data set [4] and in data set [5] were 0.9 and 0.6, respectively.
